According to ChEMBL document CHEMBL4382240, “Discovery of novel 2,5-dihydroxyterephthalamide derivatives as multifunctional agents for the treatment of Alzheimer's disease” (Bioorg Med Chem, 2018):
Active and inactive are the calls of the source. The calls are words filed in the database; no cut-off is given here.

Key:
[1] = target: Acetylcholinesterase (Homo sapiens, UniProt P22303); experiment: Inhibition of acetylcholinesterase (unknown origin)
[2] = Antioxidant activity assessed as trolox equivalent of APPH-induced radical scavenging activity at 5 uM preincubated for 15 mins followed by AAPH addition measured every minute for 90 mins by ORAC fluorescein assay; assay type: functional
In short: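 ORAC-FL in 75 mM phosphate buffer, pH 7.4. Fluorescein (150 nM final) and sample (tested at 1–10 µM) incubated 15 min at 37 °C. AAPH (12 mM final) then added, and fluorescence (ex 485/em 535 nm) read every minute for 90 min. Trolox standard 1–8 µM; result expressed as µM Trolox equivalent per µM compound. Duplicate wells; three independent experiments.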

[3] = target: T1, Acetylcholinesterase (Rattus norvegicus, UniProt P37136); experiment: Inhibition of rat AChE
T1 sequence (P37136 whole entry): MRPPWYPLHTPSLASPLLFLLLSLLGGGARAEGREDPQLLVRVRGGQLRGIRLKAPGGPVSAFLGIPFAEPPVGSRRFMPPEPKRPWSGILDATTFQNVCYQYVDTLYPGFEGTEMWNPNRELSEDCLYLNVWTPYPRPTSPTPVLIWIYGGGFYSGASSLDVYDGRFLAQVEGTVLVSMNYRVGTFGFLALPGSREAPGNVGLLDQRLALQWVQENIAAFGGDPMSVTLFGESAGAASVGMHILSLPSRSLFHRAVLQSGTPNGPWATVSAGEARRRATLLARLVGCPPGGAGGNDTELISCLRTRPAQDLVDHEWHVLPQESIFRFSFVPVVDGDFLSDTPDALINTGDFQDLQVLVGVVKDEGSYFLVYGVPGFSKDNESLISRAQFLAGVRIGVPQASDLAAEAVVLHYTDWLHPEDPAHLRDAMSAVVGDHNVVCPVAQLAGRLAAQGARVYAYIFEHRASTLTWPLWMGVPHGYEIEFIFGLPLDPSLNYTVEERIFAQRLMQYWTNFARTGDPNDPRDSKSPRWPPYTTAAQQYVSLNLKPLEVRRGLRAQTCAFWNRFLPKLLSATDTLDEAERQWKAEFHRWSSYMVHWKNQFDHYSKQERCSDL
In short: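 Ellman assay using 5% rat cortex homogenate, preincubated 5 min with iso-OMPA (4.0 mmol/L) to block BuChE. Acetylthiocholine iodide (1 mmol/L) with inhibitor dilutions in phosphate buffer ([…], pH 7.40), incubated 15 min at 37 °C. Stopped with 0.2% DTNB, absorbance read at 405 nm. IC50 as mean of three independent experiments, each in triplicate.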

[4] = Inhibition of Cu2+ induced human amyloid beta (1 to 42) aggregation at 25 uM after 24 hrs by Thioflavin T based fluorometric assay relative to control
In short: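 Aβ1-42 (25 µM) and Cu2+ (25 µM) in HEPES buffer (20 mM, pH 6.6, 150 mM NaCl), with or without compound (25 µM final), incubated 24 h at 37 °C. ThT (5 µM) in glycine-NaOH, pH 8.5, added and fluorescence read. Triplicate; three independent experiments.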

[5] = Anti-inflammatory activity in […] cells assessed as inhibition of LPS-stimulated NO release at 2.5 uM preincubated for 30 mins followed by LPS stimulation and measured after 24 hrs by Griess reagent based assay relative to control; assay type: functional; details: BV-2
In short: (§1)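 BV-2 cells cultured 24 h in DMEM (10% FBS, glutamine, pyruvate, pen/strep) at 37 °C, 5% CO2. Compound (DMSO stock diluted in PBS) added 30 min before LPS (1.0 µg/mL), then 24 h. Nitrite in supernatant measured by Griess reagent for 10 min at room temperature, A540, against a NaNO2 standard curve. Triplicate wells; mean ± SD of three independent experiments.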

[6] = Cytotoxicity against […] cells assessed as decrease in cell viability up to 10 uM measured after 24 hrs by MTT assay; assay type: cell-based
In short: (§2)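 BV-2 cells grown 24 h, then treated with compound (0.5, 2.5, 10.0 µM) for 30 min, with or without LPS (1.0 µg/mL), for a further 24 h. MTT (5 mg/mL) added for 4 h, formazan dissolved in DMSO, A490 read. Viability given as percent of untreated cells. Triplicate wells; three independent experiments.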

[7] = Effective permeability of the compound in PBS/EtOH at 100 ug/ml after 18 hrs by PAMPA; assay type: ADME; details: read-out: Peff
[8] = Effect on NO release in […] cells up to 10 uM after 24 hrs by Griess reagent based assay; assay type: ADME, cell-based
In short: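 BV-2 cells in DMEM treated with compound alone, without LPS, up to 10 µM. Nitrite in culture supernatant measured by Griess reagent (A540) against a NaNO2 standard curve. Mean ± SD of three independent experiments.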

[9] = target: T2, Amyloid-beta precursor protein (Homo sapiens, UniProt P05067); experiment: Disaggregation of self-induced preformed fibrils of human amyloid beta (1 to 42) at 25 uM after 24 hrs by Thioflavin T based fluorometric assay relative to control
In short: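 Aβ1-42 diluted in HEPES buffer (20 mM, pH 6.6, 150 mM NaCl) and pre-aggregated 24 h at 37 °C. Compound (25 µM) then added for another 24 h at 37 °C on a sealed plate. Remaining fibrils read by ThT fluorescence in glycine-NaOH, pH 8.5. Triplicate; three independent experiments.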

[10] = Anti-inflammatory activity in […] cells assessed as inhibition of LPS-stimulated TNFalpha release at 10 uM preincubated for 30 mins followed by LPS stimulation and measured after 24 hrs by ELISA relative to control; assay type: functional; details: BV-2
In short: (§3)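 Confluent BV-2 cells in DMEM preincubated 30 min with compound, tested over 0.5–10 µM, then stimulated with LPS (1.0 µg/mL) for 24 h. Released TNF-α measured by ELISA following kit instructions. Triplicate wells; mean ± SD of three independent experiments.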

[11] = species on record: Homo sapiens; experiment: Anti-inflammatory activity in […] cells assessed as inhibition of LPS-stimulated TNFalpha release at 0.5 uM preincubated for 30 mins followed by LPS stimulation and measured after 24 hrs by ELISA; assay type: functional, cell-based; in short: as §3
[12] = target: Acetylcholinesterase (Electrophorus electricus, UniProt O42275); experiment: Inhibition of electric eel AChE using acetylthiocholine iodide as substrate after 15 mins by Ellman's method
[13] = target: T1, Acetylcholinesterase; experiment: Inhibition of rat cortex AChE using acetylthiocholine iodide as substrate after 15 mins by Ellman's method
[14] = species on record: Homo sapiens; experiment: Anti-inflammatory activity in […] cells assessed as inhibition of LPS-stimulated TNFalpha release preincubated for 30 mins followed by LPS stimulation and measured after 24 hrs by ELISA; assay type: functional, cell-based; in short: as §3
[15] = target: Butyrylcholinesterase (Rattus norvegicus, UniProt Q9JKC1); experiment: Inhibition of rat serum BuChE using butyrylthiocholine iodide as substrate after 15 mins by Ellman's method; assay type: ADME
[16] = Anti-inflammatory activity in […] cells assessed as inhibition of LPS-stimulated TNFalpha release at 2.5 uM preincubated for 30 mins followed by LPS stimulation and measured after 24 hrs by ELISA relative to control; assay type: functional; details: BV-2; in short: as §3
[17] = Anti-inflammatory activity in […] cells assessed as inhibition of LPS-stimulated NO release at 10 uM preincubated for 30 mins followed by LPS stimulation and measured after 24 hrs by Griess reagent based assay relative to control; assay type: functional; details: BV-2; in short: as §1
[18] = Disaggregation of Cu2+ induced preformed fibrils of human amyloid beta (1 to 42) at 25 uM after 24 hrs by Thioflavin T based fluorometric assay relative to control
In short: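 Aβ1-42 (25 µM) with Cu2+ (25 µM) in HEPES buffer pre-aggregated 24 h at 37 °C. Compound (25 µM) then added for a further 24 h at 37 °C. Fibril content measured by ThT fluorescence (glycine-NaOH, pH 8.5). Triplicate; three independent experiments.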

[19] = Effect on TNFalpha release in […] cells up to 10 uM after 24 hrs by ELISA; assay type: ADME, cell-based
In short: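 BV-2 cells exposed to compound up to 10 µM with no added LPS. TNF-α in the medium measured by ELISA. Mean ± SD of three independent experiments.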

[20] = target: T2, Amyloid-beta precursor protein; experiment: Inhibition of human amyloid beta (1 to 42) self-induced aggregation after 24 hrs by Thioflavin T based fluorometric assay
In short: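 Self-induced Aβ1-42 aggregation (25 µM peptide) in phosphate buffer, pH 7.4, for 24 h at 37 °C with varying compound concentrations. Aggregation read by ThT fluorescence (5 µM ThT, glycine-NaOH pH 8.5).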

[21] = Cytotoxicity against […] cells assessed as decrease in cell viability up to 10 uM preincubated for 30 mins followed by LPS stimulation and measured after 24 hrs by MTT assay; assay type: cell-based; in short: as §2
[22] = target: T2, Amyloid-beta precursor protein; experiment: Inhibition of human amyloid beta (1 to 42) self-induced aggregation at 25 uM after 24 hrs by Thioflavin T based fluorometric assay relative to control
In short: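 Aβ1-42 (25 µM final) incubated with compound (25 µM final) in 50 mM phosphate buffer, pH 7.4, for 24 h at 37 °C under a sealing film. ThT (5 µM) in 50 mM glycine-NaOH, pH 8.5, then added and fluorescence measured. Triplicate; mean ± SD of three independent experiments.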

[23] = species on record: Homo sapiens; experiment: Anti-inflammatory activity in […] cells assessed as inhibition of LPS-stimulated NO release preincubated for 30 mins followed by LPS stimulation and measured after 24 hrs by Griess reagent based assay; assay type: functional, cell-based

T2 sequence (P05067 whole entry): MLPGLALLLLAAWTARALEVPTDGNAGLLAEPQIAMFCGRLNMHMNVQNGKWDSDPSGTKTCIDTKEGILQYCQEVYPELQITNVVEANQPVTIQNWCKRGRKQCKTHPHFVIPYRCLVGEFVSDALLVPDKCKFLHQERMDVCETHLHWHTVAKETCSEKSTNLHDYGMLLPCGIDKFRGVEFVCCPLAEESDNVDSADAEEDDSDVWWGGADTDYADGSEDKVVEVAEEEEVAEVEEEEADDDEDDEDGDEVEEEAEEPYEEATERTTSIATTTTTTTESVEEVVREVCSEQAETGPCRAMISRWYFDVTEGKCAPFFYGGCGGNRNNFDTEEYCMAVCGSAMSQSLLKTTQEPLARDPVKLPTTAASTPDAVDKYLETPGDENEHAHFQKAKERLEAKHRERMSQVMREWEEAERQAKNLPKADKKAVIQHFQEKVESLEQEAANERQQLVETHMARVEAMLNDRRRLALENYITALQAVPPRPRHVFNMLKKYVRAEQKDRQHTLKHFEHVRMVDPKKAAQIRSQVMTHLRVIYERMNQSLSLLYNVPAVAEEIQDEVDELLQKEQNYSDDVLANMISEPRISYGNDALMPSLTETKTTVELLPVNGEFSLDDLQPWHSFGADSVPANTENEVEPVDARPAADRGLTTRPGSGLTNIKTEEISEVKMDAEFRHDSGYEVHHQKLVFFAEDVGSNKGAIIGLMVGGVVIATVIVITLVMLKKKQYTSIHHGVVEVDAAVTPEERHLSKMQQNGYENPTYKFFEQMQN
Acetylcholinesterase (Electrophorus electricus, UniProt O42275), sequence (O42275 whole entry): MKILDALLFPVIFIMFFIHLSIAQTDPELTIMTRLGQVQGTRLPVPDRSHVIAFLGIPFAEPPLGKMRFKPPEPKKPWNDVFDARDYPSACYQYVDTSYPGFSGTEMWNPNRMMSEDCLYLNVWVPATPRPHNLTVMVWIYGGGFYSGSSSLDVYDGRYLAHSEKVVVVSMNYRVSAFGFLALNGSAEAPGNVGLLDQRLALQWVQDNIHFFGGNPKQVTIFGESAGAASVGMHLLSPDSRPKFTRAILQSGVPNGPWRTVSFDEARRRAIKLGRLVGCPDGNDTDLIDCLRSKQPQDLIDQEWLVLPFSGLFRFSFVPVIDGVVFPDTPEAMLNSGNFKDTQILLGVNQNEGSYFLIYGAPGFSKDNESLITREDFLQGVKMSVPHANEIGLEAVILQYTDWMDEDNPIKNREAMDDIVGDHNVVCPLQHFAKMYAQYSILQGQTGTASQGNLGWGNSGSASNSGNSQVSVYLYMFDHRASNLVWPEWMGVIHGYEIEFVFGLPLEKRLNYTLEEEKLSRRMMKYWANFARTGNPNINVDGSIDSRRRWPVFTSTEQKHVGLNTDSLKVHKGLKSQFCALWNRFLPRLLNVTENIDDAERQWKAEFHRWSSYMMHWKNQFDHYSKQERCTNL
Butyrylcholinesterase, sequence (Q9JKC1 whole entry): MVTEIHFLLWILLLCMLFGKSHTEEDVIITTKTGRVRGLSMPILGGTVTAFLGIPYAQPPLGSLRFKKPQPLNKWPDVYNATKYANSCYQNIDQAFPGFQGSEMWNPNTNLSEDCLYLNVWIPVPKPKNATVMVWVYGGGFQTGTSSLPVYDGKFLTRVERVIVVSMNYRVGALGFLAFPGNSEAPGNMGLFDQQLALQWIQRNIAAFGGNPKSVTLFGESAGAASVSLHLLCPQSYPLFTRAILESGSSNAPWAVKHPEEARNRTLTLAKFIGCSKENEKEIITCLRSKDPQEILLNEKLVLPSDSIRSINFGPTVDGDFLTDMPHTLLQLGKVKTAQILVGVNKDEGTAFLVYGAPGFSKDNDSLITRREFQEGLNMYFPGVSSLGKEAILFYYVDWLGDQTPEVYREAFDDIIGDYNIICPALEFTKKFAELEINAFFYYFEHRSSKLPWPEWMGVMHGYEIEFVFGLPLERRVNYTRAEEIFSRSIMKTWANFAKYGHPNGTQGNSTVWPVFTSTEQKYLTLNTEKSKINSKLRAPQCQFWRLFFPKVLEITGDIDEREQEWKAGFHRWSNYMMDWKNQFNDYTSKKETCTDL
Acetylcholinesterase (Homo sapiens, UniProt P22303), sequence (P22303 whole entry): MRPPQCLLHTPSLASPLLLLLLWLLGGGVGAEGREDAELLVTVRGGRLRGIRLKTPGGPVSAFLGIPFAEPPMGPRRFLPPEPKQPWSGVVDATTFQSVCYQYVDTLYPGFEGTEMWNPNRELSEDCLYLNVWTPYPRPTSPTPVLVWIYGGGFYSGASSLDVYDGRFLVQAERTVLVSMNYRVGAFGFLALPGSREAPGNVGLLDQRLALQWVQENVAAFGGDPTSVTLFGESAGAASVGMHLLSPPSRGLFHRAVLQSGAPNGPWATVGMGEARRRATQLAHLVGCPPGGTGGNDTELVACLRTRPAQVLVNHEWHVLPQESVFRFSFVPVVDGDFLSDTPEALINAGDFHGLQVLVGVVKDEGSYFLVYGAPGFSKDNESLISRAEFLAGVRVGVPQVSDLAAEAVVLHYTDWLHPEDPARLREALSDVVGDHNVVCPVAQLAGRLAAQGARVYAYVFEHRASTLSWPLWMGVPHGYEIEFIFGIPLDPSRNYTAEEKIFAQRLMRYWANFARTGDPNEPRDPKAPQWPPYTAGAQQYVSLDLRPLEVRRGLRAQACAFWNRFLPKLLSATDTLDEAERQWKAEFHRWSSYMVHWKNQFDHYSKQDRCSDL

Structure (SMILES)	Activity [2] [equiv]	inhibition [4] [%]	inhibition at 2.5 µM [5] [%]	Activity [6]	Activity [8]	Activity [9] [%]	inhibition at 10 µM [10] [%]	inhibition [11]	IC50 [12] [µM]	IC50 [13] [µM]	inhibition [14]	IC50 [15] [µM]	inhibition at 2.5 µM [16] [%]	inhibition at 10 µM [17] [%]	Activity [18] [%]	Activity [19]	IC50 [20] [µM]	Activity [21]	inhibition [22] [%]	inhibition [23]	also measured
O=C(O)c1ccccc1O [SALICYLIC ACID]																					IC50 [1]: 346 µM
CCN(CCCCCCNC1=CC(=O)C(NCCCCCCN(CC)Cc2ccccc2OC)=CC1=O)Cc1ccccc1OC [MEMOQUIN]	0.77																				IC50 [3]: 0.00155 µM
CCN(CCCCCCNC(=O)c1cc(O)c(C(=O)NCCCCCCN(CC)Cc2ccccc2OC)cc1O)Cc1ccccc1OC	1.43	89.9	33.3	Non-Toxic	Non-Toxic	83.8	50.6	inactive	6.75	1.68	Dose-dependent effect	> 100	20.6	63.3	85.3	Non-Toxic	3.31	Non-Toxic	99.6	Dose-dependent effect	Papp at 18 h, 100 ug/ml [7]: 5.54 ×10⁻⁶ cm/s
O=C(O)c1cc(O)c(C(=O)O)cc1O	4.7	8.1	8.3	Non-Toxic			18.2		> 100	> 100		> 100	5.9	12.5				Non-Toxic	4.7		
CCN(CCCNC(=O)c1cc(O)c(C(=O)NCCCN(CC)Cc2ccccc2OC)cc1O)Cc1ccccc1OC	1.1	88.8	35	Non-Toxic	Non-Toxic	77.3	41.1	inactive	11.4	0.67	Dose-dependent effect	> 100	28.2	50.8	73.1	Non-Toxic	2.41	Non-Toxic	98.2	Dose-dependent effect	Papp at 18 h, 100 ug/ml [7]: 4.23 ×10⁻⁶ cm/s
CC(C(=O)O)c1ccc(-c2ccccc2)c(F)c1 (stereo not drawn) [FLURBIPROFEN]			11.8	Non-Toxic			30.3						9.6	23				Non-Toxic			
COc1ccccc1CN(C)CCCCNC(=O)c1cc(O)c(C(=O)NCCCCN(C)Cc2ccccc2OC)cc1O	0.64	65.4	36.7	Non-Toxic	Non-Toxic	80.3	59.4	inactive	5.87	7.37	Dose-dependent effect	19.2	32.9	57.5	76.3	Non-Toxic	3.45	Non-Toxic	98.6	Dose-dependent effect	
